Assay results as given in ChEMBL document CHEMBL1152630, “Synthesis and evaluation of benzo[b]thiophene derivatives as inhibitors of alkaline phosphatases” (Bioorg Med Chem, 2009).
Where a name gives a salt, the structure may show the parent alone.

Key:
[1] = target: Intestinal-type alkaline phosphatase (Bos taurus) (UniProt P19111); experiment: Inhibition of bovine intestinal alkaline phosphatase assessed as residual enzyme activity at 0.1 mM in presence of 1% DMSO at pH 10.4 at 37 degC relative to untreated control
Procedure, shortened: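 Screening in 25 mM piperazine, 25 mM glycylglycine, 5 mM MgCl2, 5 µM ZnCl2, pH 10.4, 37 °C. BIAP (0.1–0.3 µg/mL) preincubated 10 min with 0.1 mM compound (final DMSO 1% v/v), no substrate. Reaction started with 0.05 mM pNPP; read at 420 nm (ε 18.6 cm⁻¹ mM⁻¹). Activity given relative to inhibitor-free control; sample-to-sample error 5%.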

[2] = Inhibition of porcine kidney tissue non-specific alkaline phosphatase at pH 7.8 at 37 degC; design: species or system Sus scrofa
Sus scrofa [3] = organism: Sus scrofa; experiment: Inhibition of porcine kidney tissue non-specific alkaline phosphatase assessed as residual enzyme activity at 0.4 mM in presence of 4% DMSO at pH 10.4 at 37 degC relative to untreated control
Sus scrofa [4] = organism: Sus scrofa; experiment: Inhibition of porcine kidney tissue non-specific alkaline phosphatase assessed as residual enzyme activity at 0.4 mM in presence of 1% DMSO at pH 10.4 at 37 degC relative to untreated control

Chain of Intestinal-type alkaline phosphatase (Bos taurus) (P19111 20-506 limits assumed): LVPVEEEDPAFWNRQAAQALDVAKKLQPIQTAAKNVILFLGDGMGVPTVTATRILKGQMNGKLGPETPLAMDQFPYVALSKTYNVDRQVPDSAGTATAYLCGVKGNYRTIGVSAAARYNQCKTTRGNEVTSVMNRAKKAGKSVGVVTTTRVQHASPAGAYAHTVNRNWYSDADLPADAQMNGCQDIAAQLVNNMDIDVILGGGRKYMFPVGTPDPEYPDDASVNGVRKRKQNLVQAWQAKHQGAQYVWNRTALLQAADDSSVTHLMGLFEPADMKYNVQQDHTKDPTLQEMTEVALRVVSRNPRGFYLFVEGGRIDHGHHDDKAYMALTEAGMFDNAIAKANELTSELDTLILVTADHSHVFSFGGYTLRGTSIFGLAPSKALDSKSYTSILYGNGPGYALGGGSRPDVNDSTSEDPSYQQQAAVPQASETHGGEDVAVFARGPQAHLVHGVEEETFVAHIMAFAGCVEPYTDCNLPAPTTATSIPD

| SMILES | Activity [1] | Ki [2] | Activity (Sus scrofa [3]) | Activity (Sus scrofa [4]) |
| --- | --- | --- | --- | --- |
| c1ccc(-c2cc3ccccc3s2)nc1 | 119% |  | 94% |  |
| [O-][s+]1cc(Oc2ccc(Cl)cc2)c2ccccc21 (centres undefined) | 122% |  | 103% |  |
| COc1cccc(C(=O)c2c(-c3ccc(OC)cc3[N+](=O)[O-])sc3ccccc23)c1 | 116% |  | 100% |  |
| COc1ccc(-c2sc3ccccc3c2CN)c(N)c1 | 103% |  | 103% |  |
| c1ccc([C@H]2CN3CCSC3=N2)cc1 [LEVAMISOLE HYDROCHLORIDE] | 99% | 93 µM | 10% |  |
| COc1c(-c2ccccn2)sc2ccccc12 | 99% |  | 90% |  |
| Cc1ccc(-c2cc3ccccc3s2)c(N)c1 | 107% |  | 93% |  |
| COc1ccc(-c2sc3ccccc3c2C=O)cc1 | 37% |  | 99% |  |
| N#Cc1ccccc1-c1sc2ccccc2c1C=O | 110% |  | 79% |  |
| FC(F)(F)COc1sc2ccccc2c1-c1cccnc1 | 102% |  | 97% |  |
| COc1ccc(-c2sc3ccccc3c2C(=O)c2ccccc2OC)c([N+](=O)[O-])c1 | 117% |  | 111% |  |
| c1ccc2c(N3CCCCC3)csc2c1 | 92% |  | 80% |  |
| N#Cc1ccc(-c2sc3ccccc3c2C=O)cc1 | 92% |  | 105% |  |
| CN1CCN(c2csc3ccccc23)CC1 | 107% |  | 97% |  |
| N#Cc1ccccc1-c1sc2ccccc2c1N1CCCCC1 | 99% |  | 100% |  |
| N#Cc1ccccc1-c1sc2ccccc2c1Oc1ccc(Cl)cc1 | 101% |  | 79% |  |
| Cc1ccccc1-c1sc2ccccc2c1C#N | 5% |  | 85% |  |
| N#Cc1ccc(Oc2c(-c3ccccc3C#N)sc3ccccc23)cc1 | 82% |  | 97% |  |
| c1ccc(-c2sc3ccccc3c2N2CCCCC2)cc1 | 99% |  | 81% |  |

Further lines, results first:

| Activity [1] | Ki [2] | Activity (Sus scrofa [3]) | Activity (Sus scrofa [4]) | SMILES |
| --- | --- | --- | --- | --- |
| 99% | 85 µM | 11% |  | C1=CN2CC(c3csc4ccccc34)N=C2S1 (centres undefined) |
| 104% |  | 89% |  | c1ccc(Oc2csc3ccccc23)cc1 |
| 105% |  | 111% |  | NCc1c(-c2cccnc2)sc2ccccc12 |
| 101% |  | 87% |  | N#Cc1ccccc1-c1c(OCC(F)(F)F)sc2ccccc12 |
| 96% |  | 97% |  | N#Cc1c(-c2ccc(C(F)(F)F)cc2)sc2ccccc12 |
| 113% |  | 100% |  | CC(C)(C)c1ccc(Oc2csc3ccccc23)cc1 |
| 100% | 135 µM | 19% |  | c1ccc2c(C3CN4CCSC4=N3)csc2c1 (centres undefined) |
| 90% |  | 93% |  | COc1csc2ccccc12 |
| 103% |  |  | 79% | FC(F)c1c(-c2cccnc2)sc2ccccc12 |
| 107% |  | 93% |  | O=[N+]([O-])c1cc(Cl)ccc1-c1cc2ccccc2s1 |
| 105% |  | 100% |  | [O-][s+]1cc(Br)c2ccccc21 (centres undefined) |
| 121% |  | 106% |  | COc1ccc(Oc2c(-c3ccccc3C#N)sc3ccccc23)c(OC)c1OC |
| 112% |  | 44% |  | COc1c(-c2cccnc2)sc2ccccc12 |
| 124% |  | 92% |  | COc1ccc(-c2sc3ccccc3c2C(=O)c2cc(OC)c(OC)c(OC)c2)c([N+](=O)[O-])c1 |
| 91% |  | 92% |  | N#Cc1ccccc1-c1sc2ccccc2c1C(=O)c1ccccc1 |
| 30% |  | 80% |  | O=Cc1c(-c2ccc(C(F)(F)F)cc2)sc2ccccc12 |
| 82% |  | 83% |  | CN(C)c1ccc(-c2sc3ccccc3c2C#N)cc1 |
| 103% |  | 105% |  | N#Cc1cc2ccccc2s1 |
| 125% |  | 95% |  | COc1ccc(-c2sc3ccccc3c2C(=O)c2cc(OC)c(O)c(OC)c2)c([N+](=O)[O-])c1 |
